Results as given in the EternaBench riboswitch data.

Tested on: MS2 coat protein
Assay: apparent Kd, MS2 coat protein; higher = weaker binding; RNA-MaP array; FMN 200 µM where present
Summary of the method: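 Designs on Illumina sequencing-chip clusters, transcribed by stalled E. coli RNA polymerase, were exposed to SNAP-549-labelled MS2 coat protein in doubling steps from 0.7 or 1.5 nM up to 3 µM, without and then with constant ligand. The buffer held 100 mM Tris-HCl pH 7.5, 80 mM KCl, 4 mM MgCl2, BSA, DTT, yeast tRNA and Tween-20. Apparent Kd values are medians of filtered per-cluster binding-curve fits to green signal normalised to red-channel RNA signal and control-cluster median Fmax.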

[1] = designed as: OFF switch for flavin mononucleotide, no ligand
[2] = ligand present: flavin mononucleotide, designed as: OFF switch for flavin mononucleotide
[3] = designed as: ON switch for flavin mononucleotide, no ligand
[4] = ligand present: flavin mononucleotide, designed as: ON switch for flavin mononucleotide

Row | Sequence | apparent Kd [1] [nM] | apparent Kd [2] [nM] | apparent Kd [3] [nM] | apparent Kd [4] [nM]
1 | GAAGUUCUCCAGAAGGCACAUGAGGAUCACCCAUGUAAAAGAGCCUUAAUGUGAGGAUAUGGAAGCUGCUUCAUAGAUGACAUA | 6.61 | 26.5 |  | 
2 | GUUAUGUCAGGAUAUGCUUAUGGUGGGUGCUCAGACAUGAUGCAGAAGGGACAUGAGGAUCACCCAUGUACUGU | 593 | 435 |  | 
3 | AGUACUACAGGAUAUACAUGAGUGAUACUCAUAUCCCUACUACAUGAGGAUCACCCAUGUAGAAGGGUAGUACA | 11.7 | 10.1 |  | 
4 | CGAUGAGGUGUGAGGAUAUCGUGUUCGAAAGAACGUGAGAAGGCACAUGAGGAUCACCCAUGUGAACCUUGUCG | 16.9 | 18.8 |  | 
5 | CAGUACUGAGGAUAUACAUGAGGAUCACCCAUGUGUUCCAGCUAGGAAACUAGCUAAAGUAGAAGGCAGUACUG | 21.9 | 424 |  | 
6 | GUAUGAUUAAGAGGAUAUAUACAACAUGAGGAUCACCCAUGUACCCGUGUAGUAGAAGGUUUGUUUUUAUAUAAUAAUAUAAUU |  |  | 26.6 | 19.1
7 | GGCGGCGCGGGCCACCGCAGGGCCAGAAGGACAUGAGGAUCACCCAUGUGGCAGGACAGGGCGGUGUAGGAUAUGGCAGGCUCG | 11.9 | 43.3 |  | 
8 | UGUGCUGAAGGAUAUGCGUAAUGGCCGUGAGGCCUAGAUCUACAUGAGGAUCACCCAUGUAGAAGGUCAGUACU | 17.4 | 18.9 |  | 
9 | GGCUAGUGAGGAUAUACGUGCAGUCCUCAGUCGCCAGUCGGACAUGAGGAUCACCCAUGUAGAAGGUAUCGGCA | 35.8 | 38.9 |  | 
10 | GAAUAGGCAGGAUAUACAUGAGGAUCACCCAUGUGCUUGCGCUAGGCACGUGAACAACGUAGAAGGGCCUAGAC | 14 | 22.8 |  | 
11 | UUCAUCAAUGAAGGAUAUCUAUGUCCAACAUGAGGAUCACCCAUGUUGAGGAUCACCUAUGUAUAGGAGAAGGUUAAUAUAACU |  |  | 7.32 | 6.28
12 | AGAAAACAUGAGGAUCACCCAUGUGAGGAUAUCGAUGUCCAAGGAAGGGUGCGGGACUCGAGAAGGCACUUGGA | 72.4 | 58.8 |  | 
13 | UAUAUAUAGUAAGGAUAUGUAUAUAUUUAAUAAACAGAAGGUACUGACAUGAGGAUCACCCAUGUUUUAGUGUGGGCAUGUAGA | 74.1 | 110 |  | 
14 | GGGUACAUCGGAGGAUAUCAUGUAAAUACAUGAGGAUCACCCAUGUCGAUGGAGACAUCGUAGAUUGAGAAGGCCGAUGUACCG |  |  | 9.85 | 5.37
15 | CUGCCUUAUGUAGGAUAUGCAUAGCGUUGCUAUGCAGAAGGACAUGAGGAUCACCCAUGUAUGUUAUCAAUACAUAUCUGGCAG | 16.9 | 53.2 |  | 
16 | GUGGUCAGACAUGAGGAUCACCCAUGUGGAAUAAAUAAGGGUUAGGAUAUGCAAUAUAGGAUAUAGCAGAAGGGAUGGUUGGUG |  |  | 128 | 173
17 | GCCAGGAUGUGAGGAUAUGCUGAGGAUAACUCAGCAGAAGGCACAUGAGGAUCACCCAUGUAAACCUAUAAUAAAUACCCUGGC | 12.1 | 24.4 |  | 
18 | UCGGCGCGAGGAUAUACGUUUGCUUUUUUGUGUCGUUGCGUACAUGAGGAUCACCCAUGUAGAAGGCGCGCCGC | 17.5 | 83.6 |  | 
19 | GCCUCACAUGAGGAUCACCCAUGUCAGGAUAUAGGAGAUGGCAGAAAUCCUACCAUCGCUAGAAGGGACUGGCA | 43.4 | 76.4 |  | 
20 | AAGAGGCGAGGAUAUACAUGAGGAUCACCCAUGUAAUCCGGAUAAGGAAGCAUGUCGUGUAGAAGGUGCCAUGA | 20.7 | 19.2 |  | 
21 | GGUUGACAUAGUCAUCCUUAACGAACAUGAGGAUCACCCAUGUAGGAUAUGCUACUCAAAGAGUAGCAGAAGGGCGUGUGUCUU | 28.3 | 36.1 |  | 

Row | Sequence | apparent Kd [1] [nM] | apparent Kd [2] [nM] | apparent Kd [3] [nM] | apparent Kd [4] [nM]
22 | UUGGGAUGCAAGAAGGGUGACAUGAGGAUCACCCAUGUGUUGUGAAGUCUCGAGAUUUUAUGACCAUAGGAUAUUGCACCGAAC |  |  | 31.6 | 21.6
23 | UGAUAGGACAGAGGAUAUACCGAUAGGAGAUACUAUCGACUAGUCCUCACAUGAGGAUCACCCAUGUAGAAGGCUGUCCUAUCU | 22.8 | 269 |  | 
24 | GGAUCAGAUGAGGAUAUUCGUUGUAUAACAACAGGAGAAGGCAUCACAUGAGGAUCACCCAUGUUCUACCUUCC | 14.1 | 15.8 |  | 
25 | UUGGACGUCGUAGGAUAUGUAGGAUAUUCCUACAUGAGGAUCACCCAUGUUGACAUGGAAGUAGGACAGAAGGACGAUGUCCAU |  |  | 497 | 23.1
26 | GUCCACAUGAGGAUCACCCAUGUGAGAAGGUUGGUUUUGUUGAGGUAGUGGUUUGCCUUGGUGGUAGAGGAUAUUGAUGGGUUA | 7.7 | 7.33 |  | 
27 | GUAGAGUAAGGAUAUGUAGAAUAGGAUAGAAUGGUUAGAAUACAGAAGGUACAUGAGGAUCACCCAUGUAAUGU | 17.7 | 19.6 |  | 
28 | GCUGUCGCGUGAGGAUAUGGUCGGCUUUGCUGACCAGAAGGCAUGUCAAUAGACAUGAGGAUCACCCAUGUGGUUAGGGCGGCU |  |  | 1020 | 134
29 | UUUGUUUAUGCAGGAUAUUGUAUUUUAUUACAUCAAGAAGGGCAUUACAUGAGGAUCACCCAUGUUAUCUUAUGGUUAACUAGU | 20.8 | 21.3 |  | 
30 | UGAUCUUACAUGAGGAUCACCCAUGUAGGCCAGUAACUAACCAGAAGGCACGUAGAGUAAAACAGUGAGGAUAUGGAUGACAUA |  |  | 11.7 | 6.32
31 | UGCCUUGAGUAGAAGGGCUGUGCUGUGGCACUGAGUCCUCUCGACAUGAGGAUCACCCAUGUAGAGCAGGAUAUACUCGGAUAA | 5.78 | 7.3 |  | 
32 | CCCAAACUUGGGUUUGGUGGUUCAUAGGAUAUGCUUGUACAUGAGGAUCACCCAUGUACUAUUGUGCAGAAGGGUGCAUGGCAA |  |  | 36.7 | 26.5
33 | AUAUUAUUGAUCCAUUUUUUCAACAUGAGGAUCACCCAUGUGCAGGAUAUCGUGUGUUUUAUAAACGAGAAGGGCAAAUUCAUU | 82.6 | 218 |  | 
34 | UGGCGUUGAGGAUAUACAUUGAAUAAGAUUCAUGUAAAACUACAUGAGGAUCACCCAUGUAGAAGGCAAUGCCU | 16.9 | 27.7 |  | 
35 | AUAUAAAUAUAGGAUAUCGAAUUUAUUAAUUAUCGAGAAGGAUAAACAUGAGGAUCACCCAUGUGGUAUCAUGG | 366 | 336 |  | 
36 | GCGUAUUUAAGAUUUAUAAAACAGUCAGAAGGUGAUAAGACGACAUGAGGAUCACCCAUGUAAUUCAAGGAUAUGAAAAUGCGC |  |  | 48.6 | 22.1
37 | AUAUCAAGCAAGGAUAUGCAAAUGGUUAUUUAUGCAGAAGGUGCGACAUGAGGAUCACCCAUGUUUCUGGGUUU | 87.7 | 134 |  | 
38 | GGAUCUGAAACAGAUCCAAUACGAACAUGAGGAUCACCCAUGUAGGAUAUGCUACUCAAAGAGUAGCAGAAGGACAUGUGUCUU | 24.3 | 147 |  | 
39 | CAAUUGGCACAGAAGGGUGACAUGAGGAUCACCCAUGUAGCGUGGUACUCAGGAGGAACCACGCCACAGGAUAUGUGCCGGCAC |  |  | 44.5 | 123
40 | UUAAUGUGAGGAUAUCAGGUGUGAUAGAGUAAUGGUAAAUCUGAGAAGGCACAUGAGGAUCACCCAUGUUCUUC | 23 | 33.8 |  | 
41 | AUAUGGAAUACAGGAUAUGUAAGUUUUAAGUGUAUUGGUUAUUACUUAACAACAGAAGGGUAUUACAUGAGGAUCACCCAUGUA |  |  | 12.8 | 10
42 | UACGUACAGAAGAACGCCGGGUCCAGAAGGGACAUGAGGAUCACCCAUGUACCGUUGAUUGCUUGUCAGGAUAUGGACCCGGCC | 6.32 | 21.8 |  | 
